Legend:
[1] = Inhibition of green coffee beans beta-galactosidase using […] as substrate preincubated for 30 mins followed by substrate addition by UV-vis spectrophotometry analysis; set-up: species or system Coffea arabica
[2] = Inhibition of Escherichia coli beta-galactosidase using […] as substrate preincubated for 30 mins followed by substrate addition by UV-vis spectrophotometry analysis
[3] = Inhibition of Aspergillus oryzae beta-galactosidase using […] as substrate preincubated for 30 mins followed by substrate addition by UV-vis spectrophotometry analysis
Galactocerebrosidase = biological target: T1, Galactocerebrosidase (Mus musculus, UniProt P54818); test: Inhibition of mouse N-terminal His6-tagged GALC expressed in HEK293T cells using p-nitrophenyl-beta-D-galactopyranoside as substrate
T1 sequence (P54818 whole entry): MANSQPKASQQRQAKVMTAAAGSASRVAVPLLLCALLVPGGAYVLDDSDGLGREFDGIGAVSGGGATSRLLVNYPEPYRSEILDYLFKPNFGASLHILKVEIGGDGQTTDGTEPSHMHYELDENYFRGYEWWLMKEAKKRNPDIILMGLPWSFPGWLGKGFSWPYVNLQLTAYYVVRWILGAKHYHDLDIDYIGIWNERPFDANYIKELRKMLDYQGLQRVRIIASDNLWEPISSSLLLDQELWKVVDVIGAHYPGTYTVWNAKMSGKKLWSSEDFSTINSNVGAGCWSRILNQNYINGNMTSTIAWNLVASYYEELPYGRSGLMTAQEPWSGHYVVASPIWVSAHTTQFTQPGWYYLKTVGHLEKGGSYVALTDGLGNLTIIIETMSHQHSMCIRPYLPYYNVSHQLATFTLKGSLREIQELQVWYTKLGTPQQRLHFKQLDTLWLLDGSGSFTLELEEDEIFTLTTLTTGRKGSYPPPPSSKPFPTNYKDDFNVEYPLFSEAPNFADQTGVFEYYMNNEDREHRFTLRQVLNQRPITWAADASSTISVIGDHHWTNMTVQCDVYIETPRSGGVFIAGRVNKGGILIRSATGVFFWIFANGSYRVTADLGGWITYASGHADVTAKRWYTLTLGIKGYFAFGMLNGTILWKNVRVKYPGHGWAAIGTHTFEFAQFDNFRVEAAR

[4] = biological target: T2, Galactocerebrosidase (Mus musculus) (UniProt P54818); test: Stabilization of mouse N-terminal His6-tagged GALC expressed in HEK293T cells assessed as change in melting temperature at pH 5.6 by differential scanning fluorimetry; assay type: cell-based
T2 sequence (whole entry): T1 sequence (P54818 whole entry)
Outline: (§1)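 GALC thermal melt curves recorded with and without ligand at 0.5 mM, at pH values from 4.6 to 7.4. Tm is read from each curve, and ΔTm is taken against GALC alone at the same pH. Runs were done in triplicate.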

[5] = biological target: T2, Galactocerebrosidase (Mus musculus); test: Stabilization of mouse N-terminal His6-tagged GALC expressed in HEK293T cells assessed as melting temperature at 0.5 mM at pH 7.4 by differential scanning fluorimetry (reference value: 53.4 degreeC); assay type: cell-based; outline: as §1
[6] = biological target: T2, Galactocerebrosidase (Mus musculus); test: Stabilization of mouse N-terminal His6-tagged GALC expressed in HEK293T cells assessed as change in melting temperature at pH 7.4 by differential scanning fluorimetry; assay type: cell-based; outline: as §1
[7] = biological target: T2, Galactocerebrosidase (Mus musculus); test: Stabilization of mouse N-terminal His6-tagged GALC expressed in HEK293T cells assessed as melting temperature at 0.5 mM at pH 6.6 by differential scanning fluorimetry (reference value: 59.6 degreeC); assay type: cell-based; outline: as §1
[8] = biological target: T2, Galactocerebrosidase (Mus musculus); test: Stabilization of mouse N-terminal His6-tagged GALC expressed in HEK293T cells assessed as change in melting temperature at pH 4.6 by differential scanning fluorimetry; assay type: cell-based; outline: as §1
[9] = biological target: T2, Galactocerebrosidase (Mus musculus); test: Stabilization of mouse N-terminal His6-tagged GALC expressed in HEK293T cells assessed as melting temperature at 0.5 mM at pH 4.6 by differential scanning fluorimetry (reference value: 62.2 degreeC); assay type: cell-based; outline: as §1
[10] = biological target: T2, Galactocerebrosidase (Mus musculus); test: Stabilization of mouse N-terminal His6-tagged GALC expressed in HEK293T cells assessed as melting temperature at 0.5 mM at pH 5.6 by differential scanning fluorimetry (reference value: 62.8 degreeC); assay type: cell-based; outline: as §1
[11] = biological target: T2, Galactocerebrosidase (Mus musculus); test: Stabilization of mouse N-terminal His6-tagged GALC expressed in HEK293T cells assessed as change in melting temperature at pH 6.6 by differential scanning fluorimetry; assay type: cell-based; outline: as §1

Row | Compound | Ki [1] | Ki [2] | Ki [3] | Ki (Galactocerebrosidase) | ΔTm [4] | Tm [5] | ΔTm [6] | Tm [7] | ΔTm [8] | Tm [9] | Tm [10] | ΔTm [11]
1 | OC[C@@H]1[C@H](O)[C@H](O)[C@@H]2CC[C@H]1N2 | > 1000 µM | > 1000 µM | 0.13 µM | 2300 µM |  |  |  |  |  |  |  | 
2 | OC[C@@H]1[C@H](O)[C@H](O)[C@]2(O)CC[C@H]1N2 | > 1000 µM | > 1000 µM | 0.031 µM | 7 µM | 5.2 °C | 54.8 °C | 1.4 °C | 65 °C | 5.8 °C | 68 °C | 68 °C | 5.4 °C

From ChEMBL document CHEMBL4673386, “The Bicyclic Form of galacto-Noeurostegine Is a Potent Inhibitor of β-Galactocerebrosidase” (ACS Med Chem Lett, 2021)
